MC4R ag barr – MC4R agonists recruiting beta-arrestin, primary screen, cell-based, luminescence, agonist arm of biased-ligand search. Melanocortin receptor 4 (Homo sapiens), P32245. activation, % at 8.9 µM. AID 540308, 2011. U2OS MC4R beta-arrestin complementation; percent of melanotan II response, DMSO zero. 0.98% of 360,000 active;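 active = activation above a per-plate cutoff, the mean activation of sample wells on that plate plus 3 SD, cut at about 8% in these data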
B2AR ag – beta2AR agonists driving receptor internalization, primary screen, cell-based, FAP fluorogen, flow cytometry. Beta-2 adrenergic receptor (Homo sapiens), P07550. Am2.2-beta2AR cells. response, % (test concentration not listed). 0.43% of 340,000 active. AID 504454, 2011;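 active = response above a set limit, near 3 SD of response in nonfluorescent compounds, cut at about 42% in these data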
MC4R antagonist – MC4R antagonists of cAMP signaling, primary screen, cell-based, TR-FRET, antagonist arm of biased-ligand search | 0.48% of 360,000 active | Melanocortin receptor 4 (Homo sapiens), P32245 | MC4R-expressing cells, MTII-stimulated cAMP, LANCE TR-FRET | AID 540295, 2011 | inhibition, % at 6.5 µM;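 active = inhibition above its plate's cutoff, the mean of tested wells on that plate plus 3 SD, cut at about 29% in these data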;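 also: 0% = Melanotan II alone and 100% = Melanotan II plus saturating MCL0020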
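Material – human MC4R-expressing U2OS cells · Repeats – no replicates · Detection – TR-FRET with Eu-cAMP and labeled anti-cAMP, 671 nm · Times – compound 30 min, challenge 1 h, detection 1 h · Compound – single nominal compound dose of 6.5 µM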
HTR2A ag – mouse Htr2a agonists via beta-arrestin recruitment, primary screen, cell-based, luminescence; 0.66% of 360,000 active; CHO-K1 mHTR2A beta-arrestin complementation; percent of 30 µM serotonin response; 5-hydroxytryptamine receptor 2A (Mus musculus), P35363; AID 624169, 2012; activation, % at 7.6 µM;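 active = activation above a run cutoff, the mean activation of all tested compounds plus 3 SD, cut at about 14% in these data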;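 also: 0% = plate median of compound wells and 100% = 30 µM serotonin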
TAAR1 antag – human TAAR1 antagonists, primary screen, Fluo-8 calcium fluorescence, CHO RD-HGA16 cells; Trace amine-associated receptor 1 (Homo sapiens), Q96RJ0; antagonist; inhibition, % at 3 µM; 1.5% of 360,000 active; AID 624466, 2012;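 active = inhibition above a per-plate cutoff, the mean inhibition of test compounds on that plate plus 3 SD, cut at about 49% in these data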;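 also: 0% = DMSO plus EC80 beta-PEA response and 100% = DMSO alone without agonist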
Target sequence (Q96RJ0 whole entry, looked up): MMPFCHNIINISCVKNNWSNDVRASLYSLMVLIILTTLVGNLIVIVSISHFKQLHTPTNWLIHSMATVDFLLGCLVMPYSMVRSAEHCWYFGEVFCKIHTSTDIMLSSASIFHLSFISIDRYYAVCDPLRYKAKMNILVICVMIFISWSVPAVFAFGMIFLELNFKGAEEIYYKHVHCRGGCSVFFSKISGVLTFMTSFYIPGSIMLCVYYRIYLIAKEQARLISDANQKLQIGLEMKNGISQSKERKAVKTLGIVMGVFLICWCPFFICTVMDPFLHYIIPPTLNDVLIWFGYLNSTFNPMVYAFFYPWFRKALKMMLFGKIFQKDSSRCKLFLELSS
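Assay system: CHO-derived RD-HGA16 cells stably expressing human TAAR1 plus Gα16. Timing: 140 s kinetic read after compound, 140 s after agonist. Technique: kinetic Fluo-8 calcium fluorescence measurement. Measure: % inhibition of agonist calcium response.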
TAAR1 agonist – human TAAR1 agonists, primary screen, Fluo-8 calcium fluorescence, CHO RD-HGA16 cells; 0.99% of 360,000 active; vehicle wells 0%, saturating PEA agonist 100%; activation, % at 3 µM; Trace amine-associated receptor 1 (Homo sapiens), Q96RJ0;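 active = activation above the mean activation of all test compounds in the run plus 3 SD, cut at about 38% in these data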
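System: CHO-derived RD-HGA16 cells with stable Gα16 and human TAAR1. Times: 17-24 h plating, Fluo-8 75 min 37 °C, 30 min RT. Measured by: calcium-sensitive Fluo-8 signal, excitation 470-495, emission 515-575 nm. Read-out basis: % activation relative to PEA EC100 response. Control set: DMSO and PEA EC100. Repeats: no replicates (n 1).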
B2AR ag CP1 – beta2AR agonists via receptor internalization, confirmation, cell-based, FAP fluorogen, flow cytometry, single point, cherry pick 1; AID 540358, 2011; shares compounds with B2AR ag; 25% of 1,100 active; Am2.2-beta2AR cells, FAP surface receptor; hits give low values; percent response (surface receptor), % at 10 µM;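 active = surface receptor percent response at or below 58%, roughly 3 SD from nonfluorescent compounds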
B2AR FAP counter – flagged in Am2.2 fluorescence counterscreen for beta-2AR agonists; calls only at 10 µM; Am2.2 cells, FAP fluorogen flow cytometry; hits give low values; 1,100 tested, under 10 active; AID 588765; shares compounds with B2AR ag;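 active = percent response below a set limit in fluorescence channel 1 and below 50% in channel 8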
Starred values were filed as active, the others as inactive; i = inactive; / = no result shown. Rows were chosen to be rich in hits. Some 4.3% of all compounds tested hit in one or more screens of this group.

SMILES | MC4R ag barr | B2AR ag | MC4R antagonist | HTR2A ag | TAAR1 antag | TAAR1 agonist | B2AR ag CP1 | B2AR FAP counter
CC(=O)N1c2ccccc2C(C)(c2ccccc2)CC1(C)C (configuration not stated) | -1 | 54* | 3 | 1 | / | / | 45* | i
CCn1nc(NS(=O)(=O)c2ccc(NC(C)=O)cc2)c2cc3ccccc3nc21 | -4 | 53* | 15 | -5 | -18 | 2 | 101 | i
CS(=O)(=O)N1CCC(C(=O)Nc2cccc(Cl)c2Cl)CC1 | 0 | 5 | -2 | 0 | -26 | 2 | / | /
Cc1ccc(S(=O)(=O)N2CCC[C@H]2C(=O)Nc2ccc(F)cc2C)cc1 | -3 | -3 | 7 | -8 | -8 | -2 | / | /
Cc1noc(C)c1COc1ccccc1C(=O)N1CCN(S(=O)(=O)c2ccccc2Br)CC1 | 0 | 71* | -1 | -3 | 18 | 4 | 92 | i
COc1ccc(CC(=O)Nc2ccc(-c3cn4ccccc4n3)cc2)cc1 | 0 | 93* | -3 | -4 | 7 | 8 | 19* | i
Cn1c(N)c(C(=O)COC(=O)COc2ccccc2Cl)c(=O)n(C)c1=O | -1 | -1 | 7 | 10 | 7 | 4 | / | /
Cc1cc(OCC(=O)Nc2cc(-c3nn4c(C)nnc4s3)ccc2C)ccc1Cl | 0 | 79* | 12 | 1 | -12 | 2 | 112 | i
COCCn1c(C)cc(C(=O)CSc2nc(C)cc(C)c2C#N)c1C | -2 | -1 | -1 | -3 | 17 | 6 | / | /
O=C(COc1ccc(S(=O)(=O)N2CCOCC2)cc1)Nc1ccccc1F | -3 | 3 | 7 | 7 | -19 | 3 | 98 | i
